Laboratory results published in ChEMBL document CHEMBL5303300, “EUbOPEN Chemogenomics Library - Multiplex” (2023).
“And” between values parts separate entries of the source, which are not always exact repeats. Equal values may be shown once.

How the values were obtained:
U2OS = test: Multiplex assay against U2OS; assay type: toxicity, cell-based; settings: human, number of replicates 2
Summary of the method: (§1)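 Live cells were stained at seeding with Hoechst33342, BioTracker Green Microtubule Cytoskeleton Dye, MitoTracker Red and Annexin V Alexa Fluor 680, then imaged on a CQ1 microscope at 37°C and 5% CO2 after compound addition. CellPathfinder machine-learning gating split cells into Hoechst high-intensity objects or normal cells. Normal cells were split into healthy, pyknosed or fragmented nuclei, and pyknosed cells into mitotic or apoptotic. Tubulin, mitochondrial-mass and membrane-permeability phenotypes are per cents of healthy-nucleus cells.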

Fibroblast = test: Multiplex assay against human fibroblast; assay type: toxicity, cell-based; settings: number of replicates 2; summary of the method: as §1
[1] = 24 h, 10 µM, compound concentration 10 uM
[2] = 48 h, 1 µM, compound concentration 1 uM
[3] = 48 h, 10 µM, compound concentration 10 uM
[4] = 12 h, 1 µM, compound concentration 1 uM
[5] = 12 h, 10 µM, compound concentration 10 uM
[6] = 24 h, 1 µM, compound concentration 1 uM

COCCNC1CCC(Nc2cc(-c3csc(NCC4(C#N)CCOCC4)n3)c(Cl)cn2)CC1 (configuration not stated)
Population Hoechst High Intensity Objects (%) (U2OS; [1]): 2% and 3% | Population Membrane Permeable-Phenotype (%) (U2OS; [1]): 0% and 20% | Population Mitochondria Different-Phenotype (%) (U2OS; [1]): 33% and 58% | Population Mitotic Cells (%) (U2OS; [1]): 8% | Population Normal (%) (U2OS; [1]): 97% and 96% | Population Pyknosed Nuclei (%) (U2OS; [1]): 84% and 60% | Population Tubulin-Different-Phenotype (%) (U2OS; [1]): 66% and 52% | Population Apoptotic (%) (U2OS; [2]): 98% and 78% | Population Fragmented Nuclei (%) (U2OS; [2]): 11% and 16% | Population Healthy Nuclei (%) (U2OS; [2]): 7% and 9% | Population Hoechst High Intensity Objects (%) (U2OS; [2]): 5% and 0% | Population Membrane Permeable-Phenotype (%) (U2OS; [2]): 53% and 66% | Population Mitochondria Different-Phenotype (%) (U2OS; [2]): 38% and 66% | Population Normal (%) (U2OS; [2]): 94% and 100% | Population Pyknosed Nuclei (%) (U2OS; [2]): 81% and 74% | Population Tubulin-Different-Phenotype (%) (U2OS; [2]): 69% and 100% | Population Apoptotic (%) (U2OS; [3]): 100% and 94% | Population Fragmented Nuclei (%) (U2OS; [3]): 9% and 5% | Population Healthy Nuclei (%) (U2OS; [3]): 6% and 16% | Population Hoechst High Intensity Objects (%) (U2OS; [3]): 2% and 3% | Population Membrane Permeable-Phenotype (%) (U2OS; [3]): 66% and 40% | Population Mitochondria Different-Phenotype (%) (U2OS; [3]): 66% and 80% | Population Mitotic Cells (%) (U2OS; [3]): 0% and 5% | Population Normal (%) (U2OS; [3]): 97% and 96% | Population Pyknosed Nuclei (%) (U2OS; [3]): 83% and 78% | Population Tubulin-Different-Phenotype (%) (U2OS; [3]): 66% and 72% | Population Apoptotic (%) (Fibroblast; [4]): 50% and 31% | Population Fragmented Nuclei (%) (Fibroblast; [4]): 7% and 12% | Population Healthy Nuclei (%) (Fibroblast; [4]): 73% and 67% | Population Hoechst High Intensity Objects (%) (Fibroblast; [4]): 0% | Population Membrane Permeable-Phenotype (%) (Fibroblast; [4]): 2% and 7% | Population Mitochondria Different-Phenotype (%) (Fibroblast; [4]): 1% and 2% | Population Mitotic Cells (%) (Fibroblast; [4]): 50% and 68% | Population Normal (%) (Fibroblast; [4]): 99% | Population Pyknosed Nuclei (%) (Fibroblast; [4]): 19% and 20% | Population Tubulin-Different-Phenotype (%) (Fibroblast; [4]): 13% and 12% | Total Cell Count (Fibroblast; [4]): 154 and 189 | Population Apoptotic (%) (Fibroblast; [5]): 48% and 47% | Population Fragmented Nuclei (%) (Fibroblast; [5]): 10% and 15% | Population Healthy Nuclei (%) (Fibroblast; [5]): 70% and 68% | Population Hoechst High Intensity Objects (%) (Fibroblast; [5]): 0% | Population Membrane Permeable-Phenotype (%) (Fibroblast; [5]): 12% and 13% | Population Mitochondria Different-Phenotype (%) (Fibroblast; [5]): 5% and 10% | Population Mitotic Cells (%) (Fibroblast; [5]): 51% and 52% | Population Normal (%) (Fibroblast; [5]): 99% and 100% | Population Pyknosed Nuclei (%) (Fibroblast; [5]): 18% and 16% | Population Tubulin-Different-Phenotype (%) (Fibroblast; [5]): 79% and 67% | Total Cell Count (Fibroblast; [5]): 219 and 209 | Population Apoptotic (%) (Fibroblast; [6]): 55% and 74% | Population Fragmented Nuclei (%) (Fibroblast; [6]): 10% and 4% | Population Healthy Nuclei (%) (Fibroblast; [6]): 71% and 80% | Population Hoechst High Intensity Objects (%) (Fibroblast; [6]): 0% | Population Membrane Permeable-Phenotype (%) (Fibroblast; [6]): 4% and 6% | Population Mitochondria Different-Phenotype (%) (Fibroblast; [6]): 3% and 0% | Population Mitotic Cells (%) (Fibroblast; [6]): 44% and 25% | Population Normal (%) (Fibroblast; [6]): 99% and 100% | Population Pyknosed Nuclei (%) (Fibroblast; [6]): 17% and 15% | Population Tubulin-Different-Phenotype (%) (Fibroblast; [6]): 20% and 19% | Total Cell Count (Fibroblast; [6]): 163 and 170 | Population Apoptotic (%) (Fibroblast; [1]): 53% and 65% | Population Fragmented Nuclei (%) (Fibroblast; [1]): 14% and 13% | Population Healthy Nuclei (%) (Fibroblast; [1]): 72% and 73% | Population Hoechst High Intensity Objects (%) (Fibroblast; [1]): 1% and 0% | Population Membrane Permeable-Phenotype (%) (Fibroblast; [1]): 11% | Population Mitochondria Different-Phenotype (%) (Fibroblast; [1]): 18% | Population Mitotic Cells (%) (Fibroblast; [1]): 46% and 34% | Population Normal (%) (Fibroblast; [1]): 98% and 100% | Population Pyknosed Nuclei (%) (Fibroblast; [1]): 12% | Population Tubulin-Different-Phenotype (%) (Fibroblast; [1]): 87% and 70% | Total Cell Count (Fibroblast; [1]): 206 and 210 | Population Apoptotic (%) (Fibroblast; [2]): 59% and 68% | Population Fragmented Nuclei (%) (Fibroblast; [2]): 9% and 11% | Population Healthy Nuclei (%) (Fibroblast; [2]): 57% and 55% | Population Hoechst High Intensity Objects (%) (Fibroblast; [2]): 0% | Population Membrane Permeable-Phenotype (%) (Fibroblast; [2]): 14% | Population Mitochondria Different-Phenotype (%) (Fibroblast; [2]): 3% and 1% | Population Mitotic Cells (%) (Fibroblast; [2]): 40% and 31% | Population Normal (%) (Fibroblast; [2]): 100% | Population Pyknosed Nuclei (%) (Fibroblast; [2]): 33% and 32% | Population Tubulin-Different-Phenotype (%) (Fibroblast; [2]): 30% and 22% | Total Cell Count (Fibroblast; [2]): 154 and 174 | Population Apoptotic (%) (Fibroblast; [3]): 54% and 76% | Population Fragmented Nuclei (%) (Fibroblast; [3]): 15% and 13% | Population Healthy Nuclei (%) (Fibroblast; [3]): 64% and 67% | Population Hoechst High Intensity Objects (%) (Fibroblast; [3]): 0% and 1% | Population Membrane Permeable-Phenotype (%) (Fibroblast; [3]): 12% and 10% | Population Mitochondria Different-Phenotype (%) (Fibroblast; [3]): 18% and 16% | Population Mitotic Cells (%) (Fibroblast; [3]): 45% and 23% | Population Normal (%) (Fibroblast; [3]): 99% | Population Pyknosed Nuclei (%) (Fibroblast; [3]): 20% and 19% | Population Tubulin-Different-Phenotype (%) (Fibroblast; [3]): 81% and 71% | Total Cell Count (Fibroblast; [3]): 207 and 200
